Consider 93 molecules from PubChem BioAssay AID504490 (NMMLSC, 2011).

SMILES strings stand for the structures. The whole screen tested about 340,000 compounds, of which about 1,100 (0.32%) were called active. Many of the other results were omitted from the sample, so actives are more common in it than they were. A number with no mark means an inactive call.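 The calls were made as follows: active = inhibition above a set limit, near 3 SD of compounds lacking own fluorescence (cut at about 54% in these data); inactive = the rest.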

The experiment relates to beta-arrestin 1 C-terminal peptide binding to AP2 beta2-adaptin appendage (human). Put plainly: inhibitors of beta-arrestin/AP2 binding, primary screen, biochemical, GPCR trafficking, flow cytometry (AID 504490).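 Also: plate controls were DMSO wells for no effect and 5 µM unlabelled arrestin peptide for full effect.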 The settings on record: FITC-arrestin peptide / GST-AP2 beads, at 10 µM, stronger effect = higher value, AP2 beta2 appendage carries R879A mutation. An outline of the steps:
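System: GST-AP2 R879A glutathione beads; medium: PBS, Tween 20 0.05%, BSA 0.1%; reagent: fluorescein-tagged arrestin peptide at 50 nM final; schedule: pre-incubation 12 min, peptide binding 1 h, room temperature; detection: flow cytometry, FL1 (488/535 nm); read-out: inhibition as reduced fluorescein signal on beads, percent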
For `CC1CCN(C(=O)COC(=O)c2cc(=O)[nH]c3ccccc23)CC1`, the inhibition was -3.58%.
On to `Cc1cccc(Nc2ccccc2C(=O)NCc2ccco2)c1C`, for which the inhibition is 99.8% (active).
The same measure for `Brc1ccccc1C1N=C(c2ccccc2)NO1` (stereo not drawn): -3.82%; for `O=C(NNC(=O)C1C2CCC(C2)C1C(=O)O)c1ccc(Cl)cc1` (stereo not drawn): 10.1%.
The same measure for `COc1ccc(C(=O)Nc2ccc(-n3nncc3C(C)(C)C)cc2)cc1`: -18.4%; for `O=C(O)c1ccccc1NC(=S)NC(NC(=O)c1ccccc1[N+](=O)[O-])C(Cl)(Cl)Cl` (stereo not drawn): 0.7%.
Regarding `CN(C)c1ccc(NC(=O)c2ccncc2)c2ccccc12`, the inhibition is 57.2% (active).
For `C=CCO/N=C(\C)c1c(O)c(C)c(-c2ccccc2)n(-c2ccccc2)c1=O` the value was 32.4%; for `CCCn1c(O)c(CN2CCCC(C)C2)c(C)c(C#N)c1=O` (stereo not drawn), 11.7%; for `O=C(C1CCC1)N1CCN(c2ccccc2)CC1`, 4.58%.
The same measure for `Cc1cccc(NC(=S)NC(=O)c2ccc(Br)o2)c1`: 61.8% (active); for `C=C1c2cccc(OC)c2O[C@H](C(=O)OCC)[C@@H]1CCCCCC`: -3.22%.
For `CC(Oc1ccccc1)C(=O)NN1Cc2ccccc2C1=N` (stereo not drawn) the value was 59.1% (active).
Consider `CC(NC(=O)COC(=O)c1cc(=O)[nH]c2ccccc12)c1ccccc1` (stereo not drawn), for which the inhibition is 11.9%.
The same measure for `O=C(C1CCCO1)N1CCN(S(=O)(=O)c2ccc(Br)cc2)CC1` (stereo not drawn): 54.4% (active); for `Cc1ccc(N=C2NC(=O)/C(=C/C=C/c3ccco3)S2)cc1C`: 42.9%; for `Brc1cc(/C=N/n2cnnc2)oc1Br`: 1.91%.
As to `CCCCN(C(=O)CSCc1ccc(C)cc1)c1c(N)n(Cc2ccccc2)c(=O)[nH]c1=O`, the inhibition is -0.62%.
The same measure for `COc1cccc(-n2c(SCC(=O)c3c[nH]c4ccccc34)nc3ccccc3c2=O)c1`: 105% (active); for `COc1ccc(-n2ncc3c2CC(C)(C)CC3NC(=O)CCc2c(C)noc2C)cc1` (stereo not drawn): 5.75%.
The same measure for `Cc1cccc(Oc2c([N+](=O)[O-])c(=O)n(C)c3ccccc23)c1`: 8.99%; for `COc1ccccc1CNC(=O)COC(=O)c1cccs1`: -6.34%.
For `CC(C)c1nnc(NC(=O)CCC(=O)N2CCN(c3cccc(Cl)c3)CC2)s1` the value was 59.1% (active).
Consider `CCOC(=O)C(CO)NC(=O)C1(NC(C)=O)CCCC1` (stereo not drawn), for which the inhibition is 2.61%.
The same measure for `C[C@@H]1CC[C@@]2(OC1)O[C@H]1C[C@H]3[C@@H]4CC=C5C[C@@H](O)[C@H](O)C[C@]5(C)C4CC[C@]3(C)[C@H]1[C@@H]2C` (stereo partly drawn): 26.8%; for `O=c1[nH]n2c(-c3ccccc3)nc(O)c2c2ccccc12`: -0.17%.
The same measure for `CCC(C)NC(=O)c1nn(C)c(=O)c2ccccc12` (stereo not drawn): -22%.
The same measure for `COc1ccc(/C=C2\SC(=S)N(CCC(=O)Nc3ccccn3)C2=O)cc1OC`: 73.7% (active); for `Cc1ccc(NC(=O)CN2C(=O)NC(C)(c3ccc(Cl)cc3)C2=O)c(Br)c1` (stereo not drawn): -0.27%; for `Cc1ccccc1Cn1c2ccccc2c2cnn(CC(=O)NCc3ccco3)c(=O)c21`: -0.8%.
As for `COc1ccc2c(CC(=O)N3CCc4cc(OC)c(OC)cc4C3)coc2c1`, the inhibition was -6.31%.
Consider `CCOc1ccc(-c2nnc(-c3ccco3)o2)cc1`, for which the inhibition is 55% (active).
For `CN(CCc1cn[nH]c1)C(=O)CC1C(=O)NCCN1Cc1cccc(Oc2ccccc2)c1` (stereo not drawn) the value was 9%.
Regarding `COc1cccc(C(=O)n2ccc(-c3cccs3)n2)c1`, the inhibition is 4.99%.
With `CCOc1ccc(C(C)=O)cc1COC(=O)CN1C(=O)NC2(CCCC2)C1=O`, the inhibition is 3.04%.
For `COc1ccc(C2c3[nH]c4ccccc4c3C[C@H]3C(=O)N(CC(C)C)CC(=O)N23)c(OC)c1` (stereo partly drawn) the value was -2.46%; for `Cc1ccc(N2C(=O)C(NC(=O)c3c(F)cccc3F)(C(F)(F)F)C3=C2CC(C)(C)CC3=O)cc1` (stereo not drawn), 11.2%; for `C=CC(=O)Nc1ccc(Nc2ccnc(Nc3ccc(N4CCN(C)CC4)cc3)n2)cc1`, 55.9% (active).
The same measure for `CC(Sc1ncnc2c1cnn2-c1ccccc1)C(=O)Nc1ccc(N2CCOCC2)cc1` (stereo not drawn): 52.7%; for `COc1cc2c(cc1OC)C(c1ccccc1Br)NC(=O)C2` (stereo not drawn): -7.73%; for `CCc1cccc(C)c1NC(=S)N(CCCN1CCN(C)CC1)Cc1cccs1`: -5.26%.
The same measure for `COc1ccc(CNCCCn2cnc3c(OCc4ccccc4)ncnc32)cc1`: 3.96%; for `COCCNC(=O)Nc1ccc2nc(-c3ccco3)c(-c3ccco3)nc2c1`: 68% (active); for `Clc1cc(-c2ccc(/C=N/n3cnnc3)o2)ccc1Br`: 1.32%.
As for `OCCN1CCOCCOCCN(CCO)CCN(CCO)CC1`, the inhibition was -4.2%.
The same measure for `COc1ccccc1NC(=O)c1c(Br)cnn1C`: 6.15%.
The same measure for `COC(=O)C1CC2=C(CC(C)(C)CC2=O)N(c2ccccc2)C1=O` (stereo not drawn): 54.1% (active).
The same measure for `CCC(C(=O)OC)n1cnc2scc(-c3ccc(C)cc3)c2c1=O` (stereo not drawn): -1.08%; for `O=S(=O)(c1ccccc1)N(Cc1cccc(F)c1)c1ccccc1`: 6.33%.
`CCN(CC(=O)NCc1ccco1)S(=O)(=O)c1ccc(F)cc1`: the inhibition is 24.4%.
For `O=[N+]([O-])c1ccccc1N/N=C1\CCc2ccccc21` the value was -6.42%; for `COc1ccc(Br)cc1CN(C)CC(=O)Nc1cc(Cl)cc(Cl)c1`, 4.23%.
As to `COc1ccc(Cc2nnc(NC(=O)Cc3cccs3)s2)cc1`, the inhibition was 5.51%.
The same measure for `Cc1c(C(=O)NNC(=O)c2ccncc2)oc2ccccc12`: -2.61%.
The same measure for `Cc1coc2c(O)cc3c(c12)OC1(N2CCCCC2)C(=O)NCCCC31` (stereo not drawn): 9.81%; for `Cc1ccc(S/C(=N\S(=O)(=O)c2ccc(Cl)cc2)c2ccccc2)cc1`: 2.53%.
The same measure for `Cc1ccc(S(=O)(=O)N2CCCCC2)cc1NC(=O)c1cccnc1`: 65.4% (active).
Consider `CC(NC(=O)C(=O)N/N=C/c1ccc(Cl)cc1)c1ccccc1` (stereo not drawn), for which the inhibition was 6.57%.
The same measure for `COC(=O)[C@H](C(C)C)n1c(C)c(C(C)=O)c(C(C)=O)c1C`: -0.72%; for `Cc1ccc(C2(C)NC(=O)N(CC(=O)Nc3ccccc3C(=O)N3CCCCC3)C2=O)cc1` (stereo not drawn): 56.8% (active).
For `Cc1cc(/C=C2/SC(=O)N(CC(=O)N3CCCC3)C2=O)c(C)n1C` the value was -9.22%; for `COc1cc(C2/C(=C(\O)c3ccc4c(c3)CC(C)O4)C(=O)C(=O)N2c2nnc(C)s2)cc(OC)c1OC` (stereo not drawn), 18.6%.
Turning to `CC1CN(CC(=O)NC(C)c2ccccc2)CC(C)O1` (stereo not drawn), the inhibition is 0.77%.
For `O=S(=O)(/N=C(/Nc1ccccn1)c1ccccc1)c1ccc(Cl)cc1` the value was 2.67%; for `CN=C1S/C(=C\c2c(OC)cc(OC)cc2OC)C(=O)N1C`, 7.51%; for `CCC(C(=O)OC)n1cnc2c(oc3ccccc32)c1=O` (stereo not drawn), 54.6% (active).
For the molecule `CC(=O)Nc1ccc(NC(=O)CN2C(=O)COc3ccc(S(=O)(=O)N4CCCCC4)cc32)cc1`, the inhibition is -9.58%.
The same measure for `CC(=O)NC(C)c1nc2ccccc2n1Cc1ccccc1F` (stereo not drawn): -8.31%.
As for `Cn1c(N)c(C(=O)COC(=O)c2cnc(Cl)c(Cl)c2)c(=O)n(C)c1=O`, the inhibition is -4.58%.
The same measure for `CN1CCN(S(=O)(=O)c2ccc(NC(=O)C3CCCO3)cc2)CC1` (stereo not drawn): -5.38%; for `CCc1ccccc1N(CC(=O)NCC1CCCO1)C(=O)CCC(=O)Nc1nccs1` (stereo not drawn): -16.6%.
For `CC(=O)N(C1=C(Cl)C(=O)c2ccccc2C1=O)c1ccc(C(=O)O)cc1` the value was 64.7% (active); for `Cc1cc(/C=C2\SC(=Nc3ccc(N4CCOCC4)cc3)N(C)C2=O)c(C)n1-c1cccnc1`, -3.18%.
The same measure for `N#Cc1ccc(-c2ccc(Cl)cc2)nc1Oc1ccc(F)cc1`: -5.52%.
Consider `c1ccc(Cc2ccc(OCCn3ccnc3)cc2)cc1`, for which the inhibition was -5.61%.
For `O=C1C(Cl)=C(Oc2ccccc2)C(=O)c2ccccc21` the value was 55.1% (active); for `O=CN1CCN(C(=O)c2ccc3c(c2)OCO3)CC1`, -7.77%.
The same measure for `CC(C)c1ccc(NC(=S)NC2CC3C=CC2C3)cc1` (stereo not drawn): -12.9%; for `CCc1nnc(NC(=O)CCC(=O)N2CCN(c3cc(C)ccc3C)CC2)s1`: 27.2%; for `CCC1(C(=O)c2ccccc2)C(c2cccc([N+](=O)[O-])c2)C1(C(=O)OC)C(=O)OC` (stereo not drawn): -3.23%.
The same measure for `Cc1ccc(NC(=O)CN2CCC3(O)CCCCC3C2c2ccc3c(c2)OCO3)c(C)c1` (stereo not drawn): 1.75%; for `O=C(NCCN1CCOC1=O)C1CCC(=O)N(CCc2ccc(Cl)cc2)C1` (stereo not drawn): -10.1%; for `CCn1c(C)nc2cc(C(=O)NNS(=O)(=O)c3ccc(C)cc3C)ccc21`: -9.91%.
Consider `COc1cc(/C=C/C(=O)OCC(=O)c2ccccc2)cc(OC)c1OC`, for which the inhibition was 10%.
On to `CN(CCCC(=O)Nc1nccs1)S(=O)(=O)c1ccc(Cl)cc1`, for which the inhibition was -5.07%.
Regarding `COc1cc2c(cc1OC)CN(C(=O)c1cc(=O)c3ccccc3o1)CC2`, the inhibition is 82.5% (active).
The same measure for `Cc1ccc(C2(C)NC(=O)N(CC(=O)N3CC(=O)Nc4ccccc43)C2=O)cc1` (stereo not drawn): -7.93%.
For `CC(C)[C@H](NC(=O)N1CCn2c1nc1ccccc12)C(=O)NC1CC1` the value was 35.9%; for `COC(=O)C1=C(C)N(C)C(C)=C(C(=O)OC)C1c1cccc(Br)c1`, -3.12%.
For `COc1cccc(-n2c(SCC(=O)NC3CCS(=O)(=O)C3)nc3ccccc3c2=O)c1` (stereo not drawn) the value was -2.41%.
For `CC(CN1CCCCC1)OC(=O)c1ccccc1Cl` (stereo not drawn), the inhibition was 84.6% (active).
For `CCc1noc(C)c1C(=O)N1CCCC(N2CCN(c3ccc(F)cc3)CC2)C1` (stereo not drawn) the value was 7.14%; for `CCOc1ccccc1C1CC(c2ccc(Cl)cc2)Nc2nc(N)nn21` (stereo not drawn), 10.8%.
